In ChEMBL document CHEMBL3526002, “Tissue distribution and identification of radioactivity components at elimination phase after oral administration of [¹⁴C]CS-1036, an α-amylase inhibitor, to rats” (Drug Metab Dispos, 2013):

How the values were obtained:
Small intestine [1] = assay: Drug uptake in albino F344/DuCrlCrlj rat small intestine at 5 mg/kg, po after 4 hrs by liquid scintillation counting; assay type: ADME, organism-based; parameters: dose 5 mg/kg, dosed compound name [14C]CS-1036, route oral; conditions: in vivo
Spleen = assay: Drug uptake in albino F344/DuCrlCrlj rat spleen at 5 mg/kg, po after 24 hrs by liquid scintillation counting; assay type: ADME, organism-based; parameters: dose 5 mg/kg, dosed compound name [14C]CS-1036, route oral; conditions: in vivo
[2] = Drug uptake in albino F344/DuCrlCrlj rat testis assessed as ng equivalent of CS-1036 at 5 mg/kg, po after 168 hrs by liquid scintillation counting; assay type: ADME, organism-based; parameters: dose 5 mg/kg, dosed compound name [14C]CS-1036, route oral; conditions: in vivo
[3] = Drug uptake in albino F344/DuCrlCrlj rat thyroid gland assessed as ng equivalent of CS-1036 at 5 mg/kg, po after 1 hr by liquid scintillation counting; assay type: ADME, organism-based; parameters: dose 5 mg/kg, dosed compound name [14C]CS-1036, route oral; conditions: in vivo
[4] = Drug uptake in albino F344/DuCrlCrlj rat thyroid gland assessed as ng equivalent of CS-1036 at 5 mg/kg, po after 24 hrs by liquid scintillation counting; assay type: ADME, organism-based; parameters: dose 5 mg/kg, dosed compound name [14C]CS-1036, route oral; conditions: in vivo
Plasma [5] = assay: Drug uptake in albino F344/DuCrlCrlj rat plasma at 5 mg/kg, po after 168 hrs by liquid scintillation counting; assay type: ADME, organism-based; parameters: dose 5 mg/kg, dosed compound name [14C]CS-1036, route oral; conditions: in vivo
Adrenal gland [6] = assay: Drug uptake in albino F344/DuCrlCrlj rat adrenal gland assessed as ng equivalent of CS-1036 at 5 mg/kg, po after 24 hrs by liquid scintillation counting; assay type: ADME, organism-based; parameters: dose 5 mg/kg, dosed compound name [14C]CS-1036, route oral; conditions: in vivo
Lung [7] = assay: Drug uptake in albino F344/DuCrlCrlj rat lung assessed as ng equivalent of CS-1036 at 5 mg/kg, po after 8 hrs by liquid scintillation counting; assay type: ADME, organism-based; parameters: dose 5 mg/kg, dosed compound name [14C]CS-1036, route oral; conditions: in vivo
Small intestine [8] = assay: Drug uptake in albino F344/DuCrlCrlj rat small intestine at 5 mg/kg, po after 8 hrs by liquid scintillation counting; assay type: ADME, organism-based; parameters: dose 5 mg/kg, dosed compound name [14C]CS-1036, route oral; conditions: in vivo
Lung [9] = assay: Drug uptake in albino F344/DuCrlCrlj rat lung assessed as ng equivalent of CS-1036 at 5 mg/kg, po after 336 hrs by liquid scintillation counting; assay type: ADME, organism-based; parameters: dose 5 mg/kg, dosed compound name [14C]CS-1036, route oral; conditions: in vivo
Large intestine = assay: Drug uptake in albino F344/DuCrlCrlj rat large intestine at 5 mg/kg, po after 24 hrs by liquid scintillation counting; assay type: ADME, organism-based; parameters: dose 5 mg/kg, dosed compound name [14C]CS-1036, route oral; conditions: in vivo
Heart [10] = assay: Drug uptake in albino F344/DuCrlCrlj rat heart at 5 mg/kg, po after 336 hrs by liquid scintillation counting; assay type: ADME, organism-based; parameters: dose 5 mg/kg, dosed compound name [14C]CS-1036, route oral; conditions: in vivo
Zone of skin = assay: Drug uptake in albino F344/DuCrlCrlj rat skin assessed as ng equivalent of CS-1036 at 5 mg/kg, po after 1 hr by liquid scintillation counting; assay type: ADME, organism-based; parameters: dose 5 mg/kg, dosed compound name [14C]CS-1036, route oral; conditions: in vivo
[11] = Drug uptake in albino F344/DuCrlCrlj rat trachea assessed as ng equivalent of CS-1036 at 5 mg/kg, po after 1 hr by liquid scintillation counting; assay type: ADME, organism-based; parameters: dose 5 mg/kg, dosed compound name [14C]CS-1036, route oral; conditions: in vivo
[12] = Drug uptake in albino F344/DuCrlCrlj rat brown fat at 5 mg/kg, po after 4 hrs by liquid scintillation counting; assay type: ADME, organism-based, Brown adipose tissue; parameters: dose 5 mg/kg, dosed compound name [14C]CS-1036, route oral; conditions: in vivo
Cerebrum = assay: Drug uptake in albino F344/DuCrlCrlj rat cerebrum assessed as ng equivalent of CS-1036 at 5 mg/kg, po after 1 hr by liquid scintillation counting; assay type: ADME, organism-based; parameters: dose 5 mg/kg, dosed compound name [14C]CS-1036, route oral; conditions: in vivo
How it was run: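 Single oral [14C]CS-1036 at 5 mg/kg was given to male rats (159–167 g; n = 3). Cerebrum was collected after aortic bleeding at 1, 4, 8, 24, 72, 168 or 336 h, weighed, and homogenized in 2 volumes of saline. A 0.5 ml aliquot was solubilized in Soluene-350 and counted by LSC with external-standard correction. Results are in ng equivalent/g tissue from specific activity and sample weight.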

Lung [13] = assay: Drug uptake in albino F344/DuCrlCrlj rat lung at 5 mg/kg, po after 4 hrs by liquid scintillation counting; assay type: ADME, organism-based; parameters: dose 5 mg/kg, dosed compound name [14C]CS-1036, route oral; conditions: in vivo
Heart [14] = assay: Drug uptake in albino F344/DuCrlCrlj rat heart at 5 mg/kg, po after 1 hr by liquid scintillation counting; assay type: ADME, organism-based; parameters: dose 5 mg/kg, dosed compound name [14C]CS-1036, route oral; conditions: in vivo
Stomach [15] = assay: Drug uptake in albino F344/DuCrlCrlj rat stomach at 5 mg/kg, po after 336 hrs by liquid scintillation counting; assay type: ADME, organism-based; parameters: dose 5 mg/kg, dosed compound name [14C]CS-1036, route oral; conditions: in vivo
[16] = Drug uptake in albino F344/DuCrlCrlj rat mandibular gland assessed as ng equivalent of CS-1036 at 5 mg/kg, po after 4 hrs by liquid scintillation counting; assay type: ADME, organism-based; parameters: dose 5 mg/kg, dosed compound name [14C]CS-1036, route oral; conditions: in vivo
Heart [17] = assay: Drug uptake in albino F344/DuCrlCrlj rat heart assessed as ng equivalent of CS-1036 at 5 mg/kg, po after 1 hr by liquid scintillation counting; assay type: ADME, organism-based; parameters: dose 5 mg/kg, dosed compound name [14C]CS-1036, route oral; conditions: in vivo
Blood [18] = assay: Drug uptake in albino F344/DuCrlCrlj rat blood at 5 mg/kg, po after 4 hrs by liquid scintillation counting; assay type: ADME, organism-based; parameters: dose 5 mg/kg, dosed compound name [14C]CS-1036, route oral; conditions: in vivo
How it was run: (§1)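 Male F344/DuCrlCrlj rats (159–167 g; n = 3 per time point) received a single oral dose of [14C]CS-1036 at 5 mg/kg. Blood was taken from the abdominal aorta at 1, 4, 8, 24, 72, 168 and 336 h. Radioactivity was counted by LSC with external-standard efficiency correction. Results were converted to ng equivalent of CS-1036/ml using specific activity and sample volume, and reported as mean + S.D.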

[19] = Drug uptake in albino F344/DuCrlCrlj rat epididymis at 5 mg/kg, po after 168 hrs by liquid scintillation counting; assay type: ADME, organism-based; parameters: dose 5 mg/kg, dosed compound name [14C]CS-1036, route oral; conditions: in vivo
Heart [20] = assay: Drug uptake in albino F344/DuCrlCrlj rat heart at 5 mg/kg, po after 72 hrs by liquid scintillation counting; assay type: ADME, organism-based; parameters: dose 5 mg/kg, dosed compound name [14C]CS-1036, route oral; conditions: in vivo
Blood [21] = assay: Drug uptake in albino F344/DuCrlCrlj rat blood at 5 mg/kg, po after 1 hr by liquid scintillation counting; assay type: ADME, organism-based; parameters: dose 5 mg/kg, dosed compound name [14C]CS-1036, route oral; conditions: in vivo; how it was run: as §1
Plasma [22] = assay: Drug metabolism in albino F344/DuCrlCrlj rat plasma protein assessed as unbound parent compound and metabolite M1 level at 10 mg/kg, po administered for 5 days by liquid scintillation counting; assay type: ADME, organism-based; parameters: dose 10 mg/kg, dosed compound name [14C]CS-1036, route oral; conditions: in vivo, 120 h
How it was run: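 Male F344/DuCrlCrlj rats (n = 3) received oral [14C]CS-1036 at 10 mg/kg/day for 5 days at 24-h intervals, with food freely available. Plasma was taken from the abdominal aorta 24 h after the fifth dose and pooled. It was precipitated with acetonitrile, and the pellets were washed with 0.4 M TCA, 80% methanol and 30% ether/ethanol until washes were below twice background. Pellets were HCl-hydrolysed, and recovered radioactivity was counted by LSC.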

Adrenal gland [23] = assay: Drug uptake in albino F344/DuCrlCrlj rat adrenal gland assessed as ng equivalent of CS-1036 at 5 mg/kg, po after 72 hrs by liquid scintillation counting; assay type: ADME, organism-based; parameters: dose 5 mg/kg, dosed compound name [14C]CS-1036, route oral; conditions: in vivo
Blood [24] = assay: Drug uptake in albino F344/DuCrlCrlj rat blood at 5 mg/kg, po after 168 hrs by liquid scintillation counting; assay type: ADME, organism-based; parameters: dose 5 mg/kg, dosed compound name [14C]CS-1036, route oral; conditions: in vivo; how it was run: as §1
[25] = Drug uptake in albino F344/DuCrlCrlj rat fat assessed as ng equivalent of CS-1036 at 5 mg/kg, po after 1 hr by liquid scintillation counting; assay type: ADME, organism-based, Adipose tissue; parameters: dose 5 mg/kg, dosed compound name [14C]CS-1036, route oral; conditions: in vivo
How it was run: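 Male F344/DuCrlCrlj rats (bought at 7 weeks, acclimatized 5–6 days; 159–167 g; n = 3 per time point) received a single oral dose of [14C]CS-1036 at 5 mg/kg. White adipose tissue was collected after abdominal aortic bleeding at 1, 4, 8, 24, 72, 168 or 336 h. Samples were counted by LSC with external-standard efficiency correction. Results were converted to ng equivalents per g from specific activity and sample weight.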

Thymus = assay: Drug uptake in albino F344/DuCrlCrlj rat thymus at 5 mg/kg, po after 72 hrs by liquid scintillation counting; assay type: ADME, organism-based; parameters: dose 5 mg/kg, dosed compound name [14C]CS-1036, route oral; conditions: in vivo
Stomach [26] = assay: Drug uptake in albino F344/DuCrlCrlj rat stomach at 5 mg/kg, po after 8 hrs by liquid scintillation counting; assay type: ADME, organism-based; parameters: dose 5 mg/kg, dosed compound name [14C]CS-1036, route oral; conditions: in vivo

In the case of C[C@H]1O[C@@H](O[C@H]2[C@H](O)[C@@H](O)[C@@H](O[14C@H]3[14C@H](O)[14CH2]N[14C@@H]3[14CH2]O)O[C@@H]2CO)[C@H](O)[C@@H](O)[C@@H]1O, the Radiolabel recovery (Small intestine [1]) is reported as 965 ngequiv/g, the Radiolabel recovery (Spleen) is reported as 82.4 ngequiv/g and the Radiolabel recovery [2] is reported as 3.81 ngequiv/g. The Radiolabel recovery [3] was 7.2 ngequiv/g, the Radiolabel recovery [4] was 20 ngequiv/g and the Radiolabel recovery (Plasma [5]) was 3.57 ngequiv/ml. The Radiolabel recovery (Adrenal gland [6]) was 20.2 ngequiv/g, the Radiolabel recovery (Lung [7]) was 72.1 ngequiv/g and the Radiolabel recovery (Small intestine [8]) was 121 ngequiv/g. The Radiolabel recovery (Lung [9]) was 3.93 ngequiv/g, the Radiolabel recovery (Large intestine) was 299 ngequiv/g and the Radiolabel recovery (Heart [10]) was 7.28 ngequiv/g. For the same molecule, the Radiolabel recovery (Zone of skin) was 2.2 ngequiv/g, the Radiolabel recovery [11] was 7.4 ngequiv/g and the Radiolabel recovery [12] was 25.8 ngequiv/g. The Radiolabel recovery (Cerebrum) was 0.23 ngequiv/g, the Radiolabel recovery (Lung [13]) was 37.8 ngequiv/g and the Radiolabel recovery (Heart [14]) was 27.9 ngequiv/g. For the same molecule, the Radiolabel recovery (Stomach [15]) was 11.9 ngequiv/g, the Radiolabel recovery [16] was 9.2 ngequiv/g and the Radiolabel recovery (Heart [17]) was 1.1 ngequiv/g. The Radiolabel recovery (Blood [18]) was 44.3 ngequiv/ml, the Radiolabel recovery [19] was 18.5 ngequiv/g and the Radiolabel recovery (Heart [20]) was 27.5 ngequiv/g. The Radiolabel recovery (Blood [21]) was 60.5 ngequiv/ml, the Radiolabel recovery (Plasma [22]) was 11.3% and the Radiolabel recovery (Adrenal gland [23]) was 30.3 ngequiv/g. For the same molecule, the Radiolabel recovery (Blood [24]) was 8.55 ngequiv/ml, the Radiolabel recovery [25] was 1.53 ngequiv/g and the Radiolabel recovery (Thymus) was 48.3 ngequiv/g. The Radiolabel recovery (Stomach [26]) was 135 ngequiv/g.
